Sampled rows, rich in hits. Any-hit rate of the full collection: about 1.9%.
DNMT1 block – DNMT1 (human) enzyme inhibition; P26358; DNMT1 molecular beacon, Hinp1I cleavage, fluorescence; inhibition (reported as % activation of signal), % at 10 µM; 360,000 compounds, 0.83% hits; AID 588458; in the data active = inhibition above about 50%
STEP inh – blocks human striatal-enriched tyrosine phosphatase; inhibition, % at 20 µM; AID 588621; 360,000 compounds, 0.25% hits; recombinant STEP, OMFP fluorogenic substrate, fluorescence; P54829;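 active = inhibition at 20 µM, scaled per plate between control wells, above about 37%, limit read from the data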;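 also: 0% = DMSO with enzyme and substrate and 100% = substrate only without enzyme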
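Material: STEP (striatal-enriched tyrosine phosphatase) enzyme, cell-free; Compound dosing: 20 µM single dose in 1% DMSO; Technique: fluorescence read at 480 nm ex / 540 nm em; Times: reaction 20 min, ambient temperature; Medium: 50 mM Bis-Tris pH 6.0 with 2.5 mM DTT and 0.005% Tween 20; Also added: OMFP at 25 µM.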
SUMO HTRF inh – blocks human SUMOylation mediated by UBC9; HTRF SUMOylation assay, SAE1/SAE2 + UBC9, in vitro; inhibition, % at 35 µM; 290,000 compounds, 0.36% hits; P63279; in the data active = inhibition above about 50%, passing the limit was not always enough
Target sequence (P63279 whole entry, looked up): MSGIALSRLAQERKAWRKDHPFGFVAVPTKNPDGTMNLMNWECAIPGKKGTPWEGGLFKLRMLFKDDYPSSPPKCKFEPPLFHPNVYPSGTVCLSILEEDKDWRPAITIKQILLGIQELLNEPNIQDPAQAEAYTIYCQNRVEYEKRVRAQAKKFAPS
SUMO1-SIM PPI – SUMO1-SIM interaction modulation; inhibition, % at 20 µM; 360,000 compounds, 0.33% hits; AID 602429; SUMO1 binding to a labelled peptide, TR-FRET, 1 h; P63165; in the data active = inhibition above about 37%
Target sequence (P63165 whole entry, looked up): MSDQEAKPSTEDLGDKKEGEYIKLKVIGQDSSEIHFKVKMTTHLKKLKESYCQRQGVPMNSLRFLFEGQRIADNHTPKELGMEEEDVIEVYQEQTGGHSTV
Scp1 inh – blocks human Scp-1 phosphatase activity; Q9GZU7; Recombinant Scp1, phosphopeptide, malachite green phosphate absorbance; inhibition, % at 20 µM; 340,000 compounds, 0.88% hits; AID 493091;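 active = inhibition above about 50% at 20 µM, limit read from the data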;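 also: plate controls were DMSO wells with enzyme for no effect and wells lacking enzyme for full effect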
Target sequence (Q9GZU7 76-261 limits assumed): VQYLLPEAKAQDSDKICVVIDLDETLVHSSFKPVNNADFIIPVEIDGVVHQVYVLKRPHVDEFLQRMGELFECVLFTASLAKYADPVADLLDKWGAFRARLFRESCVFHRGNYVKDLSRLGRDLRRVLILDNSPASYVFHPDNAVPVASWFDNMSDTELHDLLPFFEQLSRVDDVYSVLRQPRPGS
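System: truncated SCP-1 phosphatase (76-261aa); medium: Tris acetate buffer pH 5.5 with MgCl2 and Tween-20; incubation: 45 min room-temperature reaction, 5 min colour, 30 min stabiliser; compound: single 20 µM dose, 1% DMSO; reagent: Phosphorylated 17-residue peptide substrate; read-out: % inhibition at 20 µM; technique: colorimetric free-phosphate detection, absorbance 630 nm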
LMPTP block – blocks human LMPTP phosphatase; inhibition, % at 20 µM; 360,000 compounds, 0.22% hits; recombinant LMPTP-A, OMFP fluorogenic substrate, fluorescence intensity;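 active = compounds that cut the enzyme signal by at least half of the control window in the single-dose screen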;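 also: plate controls were DMSO wells with enzyme plus substrate for no effect and substrate without enzyme for full effect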
Target sequence (P24666 whole entry, looked up): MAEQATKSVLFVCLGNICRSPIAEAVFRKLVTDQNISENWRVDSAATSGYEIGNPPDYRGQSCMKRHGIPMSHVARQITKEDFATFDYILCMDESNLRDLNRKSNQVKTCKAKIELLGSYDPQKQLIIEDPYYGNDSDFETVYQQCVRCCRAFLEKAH
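Material: LMPTP-A; amount: 0.625 nM enzyme; doses: single 20 µM dose; times: reaction 50 min, room temperature, dark; technique: fluorescence intensity of OMFP turnover product; benchmarks: no-enzyme and uninhibited controls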
Scp-1 conf – confirmation of human Scp-1 phosphatase inhibitors. shares compounds with Scp1 inh. recombinant SCP-1 catalytic domain, phosphate release, malachite green absorbance. inhibition, % at 20 µM. 2,500 compounds, 61% hits;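 also: plate controls were DMSO with enzyme for no effect and buffer wells lacking enzyme for full effect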
Scp-1 MG ctr – interferes with malachite green readout, flagging false Scp-1 hits. 2,500 tested, under 10 active. shares compounds with Scp1 inh. apparent inhibition (interference), % at 20 µM. AID 540313. Colorimetric interference counterscreen, malachite green absorbance 630 nm;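 also: compounds added after enzyme reaction finished so only phosphate colour detection is probed; plate controls were DMSO wells with completed Scp-1 reaction for no effect and substrate wells lacking enzyme for full effect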
Scp-1 Tm shift – validation of human Scp-1 inhibitors by thermal shift binding; 1,500 compounds, 25% hits; thermal shift relative to vanadate control, % at 40 µM; Recombinant SCP1, Sypro Orange thermal shift Tm; shares compounds with Scp1 inh;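 active = substances whose mean melting-temperature shift, as a percentage of the reference inhibitor's shift, reaches about 5.3%, limit read from the data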;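 also: 0% = Tm of DMSO wells and 100% = Tm with sodium orthovanadate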
The depositor's hits bear a star; nt = no result given.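 The calls were made as follows, unless noted: active = inhibition of at least 30% at 20 µM; inactive = the rest.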

SMILES	DNMT1 block	STEP inh	SUMO HTRF inh	SUMO1-SIM PPI	Scp1 inh	LMPTP block	Scp-1 conf	Scp-1 MG ctr	Scp-1 Tm shift
CCCOc1ccc(C(=O)CCC(=O)OCC(=O)N(CC)c2c(N)n(Cc3ccccc3)c(=O)[nH]c2=O)cc1	-1.1	1.8	nt	-1.0	-4.8	0.0	nt	nt	nt
Nc1c(C=C2C=CC(=O)C=C2)c(=O)nc2sc(CC(=O)N3CCCCC3)nn12	4.6	-0.4	nt	-4.7	8.6	0.2	nt	nt	nt
O=C(COc1ccccc1)NCC(=O)N1CCCC(C(F)(F)F)C1 (stereo not drawn)	-0.2	1.8	nt	-0.6	-5.7	-0.8	nt	nt	nt
CCCOc1ccc(-c2nnc(-c3cccs3)o2)cc1	-3.6	-1.6	8.0	17.9	66.6*	0.7	-11.7	-19.2	nt
COc1cc2c(cc1NC(=S)NC(=O)/C=C/c1ccc(OC)c(OC)c1)oc1ccccc12	3.0	-1.7	-15.6	-3.0	-0.8	3.5	nt	nt	nt
COc1ccc2[nH]c(=O)c(-c3noc(-c4ccccc4)n3)cc2c1	5.9	39.3	32.8	65.1*	82.0*	22.3	60.1*	-8.7	-34.8
Cc1cc(=O)oc2cc(NC(=S)NNC(=O)c3c(Cl)cnn3C)ccc12	-7.3	12.6	8.7	16.6	70.5*	3.1	67.3*	-6.5	-0.9
C[C@H]1CCCCO[C@@H](CN(C)C(=O)NC2CCCCC2)[C@@H](C)CN([C@@H](C)CO)C(=O)c2cc(NC(=O)Cc3ccccc3)ccc2O1	0.1	-0.4	nt	2.2	nt	-0.7	nt	nt	nt
Clc1cc(CSc2ccccc2)nc(-c2ccccc2)n1	-1.3	2.8	-6.7	1.6	61.4*	2.6	35.7*	-20.8	-27.0
CC(=O)CSc1nsc(SCC(C)=O)c1C#N	-9.7	1.4	6.8	24.0	5.2	16.5	nt	nt	nt
CCN(CC)S(=O)(=O)c1ccc(C(=O)OCC(=O)NCc2ccco2)cc1	17.1	1.8	3.0	0.2	55.4*	-0.1	46.6*	-6.2	-8.4
Oc1c(Br)cc(/C=N/n2c(-c3ccccc3)n[nH]c2=S)c(O)c1Br	7.5	1.7	5.5	14.7	78.7*	1.2	88.3*	-5.2	3.8
C/C(N)=C(/C#N)C(=O)CSc1nc2ccccc2[nH]1	44.6	8.8	2.7	8.7	69.2*	11.8	51.3*	-9.0	4.3
Oc1c(Br)cc(/C=N/n2c(-c3ccccc3)n[nH]c2=S)cc1Br	2.0	12.4	9.9	20.7	56.0*	-0.3	79.5*	-10.6	9.1*
COc1ccccc1NC(=O)Nc1ccnn1Cc1cccs1	-3.8	-3.0	77.6*	-1.2	1.6	-1.2	nt	nt	nt
Cc1ccc(NC(=S)N2CCOCC2)cc1	-0.7	3.0	-3.1	0.1	-4.8	-2.3	nt	nt	nt
O=C(Cc1ccccc1[N+](=O)[O-])OCC(=O)N1CCN(c2ccccc2)CC1	2.4	-0.8	nt	-12.8	-4.9	-0.7	nt	nt	nt
COC1=C/C(=C/c2c(N)n3nc(CC(=O)N4CCCC4)sc3nc2=O)C=CC1=O	0.8	-3.0	12.2	-22.2	-1.7	1.4	nt	nt	nt
O=[N+]([O-])c1ccc(COc2ccc(CN3CCCCC3)cc2)cc1	-0.7	0.1	nt	-27.7	1.0	0.5	nt	nt	nt
CCc1nc2c(OCC(=O)C(C)(C)C)cccn2c1N(C)C(=O)Nc1ccccc1OC	0.6	-4.6	nt	2.2	nt	-1.9	nt	nt	nt
O=C(Nc1cccc(S(=O)(=O)N2CCCCCC2)c1)c1ccc2c(c1)OCO2	6.5	-0.3	-10.9	13.2	-14.7	1.7	nt	nt	nt
Cc1cc(CC(=O)O)c2oc(-c3ccoc3)cc(=O)c2c1	nt	nt	nt	nt	75.2*	nt	45.9*	-15.3	5.0
Fc1ccc2cnc(-c3ccccc3)c(-c3ccc(C(F)(F)F)cc3)c2c1	13.0	1.1	nt	4.8	72.5*	1.2	7.2	-12.3	nt
CCc1ccc(NC(=O)C(=O)N/N=C(\C)CC(=O)NCc2ccc(Cl)cc2)cc1	17.3	-2.3	8.1	-1.3	79.5*	-0.4	-2.7	-10.1	nt
CC(=O)Nc1ccc2c(c1)C(C)(C)C(C)N2C (stereo not drawn)	nt	nt	19.8	nt	82.0*	nt	-5.6	-11.5	nt
SMILES	DNMT1 block	STEP inh	SUMO HTRF inh	SUMO1-SIM PPI	Scp1 inh	LMPTP block	Scp-1 conf	Scp-1 MG ctr	Scp-1 Tm shift
COc1cc(C(=O)N/N=C/c2ccc(OC(=O)c3cccc(C)c3)c(OC)c2)ccc1O	2.8	-0.3	1.8	2.2	-7.6	0.2	nt	nt	nt
Cc1c(C(=O)OCC[N+]2(C)CCCCC2)oc2ccccc12	-5.0	0.7	11.9	-2.7	88.8*	-0.5	4.2	-19.1	nt
Oc1ccc(Cl)c2cccnc12	6.3	0.5	nt	-3.5	-1.8	-0.2	nt	nt	nt
Cc1cccc(NC(=O)CN2C(=O)S/C(=C\c3ccc(O)c([N+](=O)[O-])c3)C2=O)c1	-4.4	5.2	2.6	-2.3	79.8*	8.0	77.3*	-3.8	26.3*
COc1ccc(CNC(=O)C2CCCN(S(=O)(=O)N3CCC(C)CC3)C2)c(OC)c1 (stereo not drawn)	-2.8	-1.3	13.7	-3.9	69.5*	0.7	-13.9	-14.5	nt
COc1ccc(C2C(C#N)=C(N)OC3=C2C(=O)CC(C)(C)C3)c(OC)c1OC (stereo not drawn)	-0.5	0.4	19.1	0.2	50.8*	-2.0	-16.0	-13.1	nt
Nc1nc(=O)n(C2CC(O)C(CO)O2)cc1F (stereo not drawn)	-30.3	0.0	nt	-2.4	-0.3	0.4	-2.7	-7.6	nt
COc1ccc(Br)cc1C(=O)Nc1cccc(-c2nnc(-c3ccco3)o2)c1	44.2	32.6	nt	18.3	97.8*	31.9	71.7*	-11.4	2.4
CC(=O)Nc1ccc(CN2C(=O)C(CCc3ccccc3)ON=C2c2cnccn2)cc1 (stereo not drawn)	-2.8	-1.3	nt	3.8	nt	-0.4	nt	nt	nt
CSc1ccccc1NC(=O)CN(C)CC(=O)c1[nH]c(C)c(C(C)=O)c1C	2.6	-0.9	nt	-4.1	101.4*	-0.7	-19.4	-24.4	nt
CC(=O)Nc1ccc(S(=O)(=O)N2CCN(C(=O)C3COc4ccccc4O3)CC2)cc1 (stereo not drawn)	-0.4	-0.9	7.5	-1.8	-6.7	-0.4	nt	nt	nt
CC1(c2nnc(-c3cccc(Cl)c3)o2)CC(c2cccc(Cl)c2)=NO1 (stereo not drawn)	-1.5	-1.5	nt	3.3	-4.9	-1.9	nt	nt	nt
CCOc1ccc(C(=O)NCC(=O)N2CCc3ccccc3C2)cc1OCC	-2.9	0.2	11.6	-0.2	-1.4	-1.9	nt	nt	nt
COC(=O)N/N=C/c1cc(N=Nc2ccccc2Cl)ccc1O	30.2	9.2	17.8	10.7	35.2	6.4	nt	nt	nt
COc1ccc(CNC(=O)COC(=O)c2cc(C)nc3ccccc23)cc1	-1.4	-2.0	nt	-16.5	0.0	-0.4	nt	nt	nt

High-throughput results from PubChem BioAssay.
